Experimental data from ChEMBL document CHEMBL5325429, “Antibacterial and antibiofilm activity of permanently ionized quaternary ammonium fluoroquinolones” (Eur J Med Chem, 2023).
The source made the active and inactive calls. The calls are words filed in the database; no cut-off is given here.

How the values were obtained:
[1] = system: Staphylococcus aureus; assay: Antibiofilm activity against Staphylococcus aureus assessed as inhibition of biofilm formation at 2.5 to 5 uM incubated for 18 hrs relative to control; set-up: scale not given: the % may be the effect or the level left; conditions: dose 2.5-5 µM
[2] = Cytotoxicity against mouse BALB/3T3 clone A31 cells assessed as viable cells at 200 uM incubated for 48 hrs by celltiter glo luminescent assay relative to control; assay type: toxicity, cell-based; conditions: read-out: Activity
[3] = system: Pseudomonas aeruginosa; assay: Antibiofilm activity against Pseudomonas aeruginosa ATCC 15442 assessed as reduction in bacterial viability incubated for 18 hrs; assay type: functional
Outline: (§1)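 Biofilm viability by resazurin. 10^6 CFU/mL TSB culture was exposed to compound (50x DMSO stock) for 18 h at 37 °C with shaking at 220 rpm. Biofilm was washed once with PBS and stained with resazurin (1:20 in PBS) in the dark at 37 °C for about 1 h (P. aeruginosa) or about 30 min (S. aureus). Fluorescence ex 560/em 590 is given as % of untreated control.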

[4] = system: Staphylococcus aureus; assay: Antibiofilm activity against Staphylococcus aureus ATCC 25923 assessed as reduction in bacterial viability at 50 uM incubated for 18 hrs by resazurin staining based assay relative to control
[5] = system: Staphylococcus aureus; assay: Antibacterial activity against Staphylococcus aureus ATCC 29213 assessed as bacterial growth inhibition incubated for 24 hrs by broth microdilution assay; assay type: functional
Outline: (§2)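 Broth microdilution per CLSI. Colonies from overnight Mueller Hinton agar were suspended in 0.9% saline, set by densitometer, and diluted in cation-adjusted MHB to 1×10^6 CFU/mL. This was mixed 1:1 with compound and incubated 24 h at 37 °C. A600 was read versus untreated control and checked visually. Screen at 50 μM; compounds with ≥80% inhibition went to MIC testing at 75–0.78 μM. […] Two independent experiments, three technical replicates each.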

[6] = system: Pseudomonas aeruginosa; assay: Antibiofilm activity against Pseudomonas aeruginosa ATCC 15442 assessed as log 10 reduction in CFU at 200 uM incubated for 18 hrs; assay type: functional
Outline: (§3)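 Post-exposure CFU count. Biofilms were grown 18 h at 37 °C, 220 rpm, from a 10^6 CFU/mL TSB culture. Planktonic cells were removed, then compound (50x DMSO stock) in fresh TSB was added for a further 24 h. Wells were PBS-washed, scraped into PBS, serially diluted 10-fold and spotted on agar. After 24 h incubation, spots with 3–30 colonies were counted and reported as log10 cells/mL. Two experiments on different days, two technical replicates each.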

[7] = system: Pseudomonas aeruginosa; assay: Antibiofilm activity against Pseudomonas aeruginosa ATCC 15442 assessed as reduction in bacterial biomass incubated for 18 hrs by crystal violet staining based assay; assay type: functional
Outline: (§4)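 Pre-exposure biofilm: 10^6 CFU/mL TSB culture with compound (50x DMSO stock), 18 h at 37 °C, shaken at 220 rpm. After the resazurin read, biofilms were ethanol-fixed for 15 min, dried, and stained 5 min with 100x-diluted crystal violet. After two water washes, dye was solubilised in 96% ethanol for about 1 h and read at A595. Total biomass is expressed as % of untreated control.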

[8] = Cytotoxicity against mouse BALB/3T3 clone A31 cells incubated for 48 hrs by celltiter glo luminescent assay; assay type: toxicity, cell-based
[9] = system: Pseudomonas aeruginosa; assay: Antibiofilm activity against Pseudomonas aeruginosa ATCC 15442 assessed as reduction in bacterial viability at 10 to 50 uM incubated for 18 hrs; assay type: functional; conditions: dose 10-50 µM
Outline: as §1

[10] = Cytotoxicity against mouse BALB/3T3 clone A31 cells upto 50 uM incubated for 48 hrs by celltiter glo luminescent assay; assay type: toxicity, cell-based; conditions: balb/3t3 clone a31, 48 h
[11] = Selectivity index, ratio of CC50 for cytotoxicity against mouse BALB/3T3 clone A31 cells to MIC for antibacterial activity against Staphylococcus aureus ATCC 29213 assessed as bacterial growth inhibition; assay type: toxicity, cell-based; conditions: read-out: Selectivity Index
[12] = system: Staphylococcus aureus; assay: Antibiofilm activity against Staphylococcus aureus ATCC 25923 assessed as assessed as log 10 reduction in CFU at 200 uM incubated for 18 hrs; assay type: functional
Outline: as §3

[13] = system: Staphylococcus aureus; assay: Antibiofilm activity against Staphylococcus aureus ATCC 25923 assessed as reduction in bacterial biomass at 50 uM incubated for 18 hrs; assay type: functional, organism-based
Outline: as §4

[14] = system: Pseudomonas aeruginosa; assay: Antibiofilm activity against Pseudomonas aeruginosa ATCC 15442 assessed as reduction in biofilm formation at 5 to 25 uM incubated for 18 hrs relative to control; assay type: functional; set-up: scale not given: the % may be the effect or the level left; conditions: dose 5-25 µM
Outline: (§5)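 Pre-exposure biofilm assay. Inoculum: TSA colonies grown in TSB at 37 °C, 220 rpm, to OD 0.3–0.35, then diluted 100-fold to about 10^6 CFU/mL. Culture was mixed with compound (50x DMSO stock) and shaken at 220 rpm for 18 h at 37 °C. Biofilm was read by resazurin fluorescence (ex 560/em 590) and by crystal violet A595, as % of untreated control.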

[15] = system: Staphylococcus aureus; assay: Antibiofilm activity against Staphylococcus aureus ATCC 25923 assessed as reduction in bacterial biomass at 50 uM incubated for 18 hrs by crystal violet staining based assay relative to control; assay type: functional; set-up: scale not given: the % may be the effect or the level left
Outline: as §4

[16] = system: Pseudomonas aeruginosa; assay: Antibacterial activity against Pseudomonas aeruginosa ATCC 27853 assessed as bacterial growth inhibition incubated for 24 hrs by broth microdilution assay; assay type: functional
Outline: as §2

[17] = system: Pseudomonas aeruginosa; assay: Antibiofilm activity against Pseudomonas aeruginosa ATCC 15442 assessed as reduction in bacterial biomass at 10 to 50 uM incubated for 18 hrs by crystal violet staining based assay; assay type: functional, organism-based; conditions: dose 10-50 µM
Outline: as §4

[18] = Selectivity index, ratio of CC50 for cytotoxicity against mouse BALB/3T3 clone A31 cells to MIC for antibacterial activity against Pseudomonas aeruginosa ATCC 27853 assessed as bacterial growth inhibition; assay type: toxicity, cell-based; conditions: read-out: Selectivity Index
[19] = system: Pseudomonas aeruginosa; assay: Antibiofilm activity against Pseudomonas aeruginosa ATCC 15442 assessed as reduction in biofilm formation at 25 uM incubated for 18 hrs; assay type: functional, organism-based
Outline: as §5

[20] = system: Pseudomonas aeruginosa; assay: Antibiofilm activity against Pseudomonas aeruginosa ATCC 15442 assessed as reduction in biofilm formation at 100 uM incubated for 18 hrs relative to control; assay type: functional; set-up: scale not given: the % may be the effect or the level left
Outline: as §5

[21] = system: Pseudomonas aeruginosa; assay: Antibiofilm activity against Pseudomonas aeruginosa ATCC 15442 assessed as reduction in bacterial viability at 50 uM incubated for 18 hrs; assay type: functional, organism-based
Outline: as §1

[22] = system: Pseudomonas aeruginosa; assay: Antibiofilm activity against Pseudomonas aeruginosa ATCC 15442 assessed as reduction in bacterial viability at 20 to 40 uM incubated for 18 hrs relative to control; assay type: functional; conditions: dose 20-40 µM
Outline: as §1

[23] = system: Pseudomonas aeruginosa; assay: Antibiofilm activity against Pseudomonas aeruginosa ATCC 15442 assessed as reduction in bacterial biomass at 40 to 80 uM incubated for 18 hrs by crystal violet staining based assay relative to control; assay type: functional; set-up: scale not given: the % may be the effect or the level left; conditions: dose 40-80 µM
Outline: as §4

SMILES	MIC [5] [µM]	MIC [16] [µM]	Activity [1] [%]	viability at 48 h, 200 µM [2] [%]	MBIC [3] [µM]	Activity [4] [%]	Activity [6] [log10CFU]	MBIC [7] [µM]	CC50 at 48 h [8] [µM]	Activity [9] [%]	Activity [10]	selectivity ratio [11]	Activity [12] [log10CFU]	Activity [13]	Activity [14] [%]	Activity [15] [%]	Activity [17]	selectivity ratio [18]	Activity [22] [%]	Activity [23] [%]	other results
CCn1cc(C(=O)O)c(=O)c2cc(F)c(N3CC[N+]4(CN5C(=N4)C(C(=O)O)=Cc4ccccc45)C(C)C3)c(F)c21.[I-] (stereo unspecified)			>90																		
O=C(O)C1=Cc2ccccc2N2C[N+]3(CCN(c4cc5c(cc4F)c(=O)c(C(=O)O)cn5C4CC4)CC3)N=C12.[I-]			>90																>90	>90	

The next lines start with results.

MIC [5] [µM]	MIC [16] [µM]	SMILES	Activity [1] [%]	viability at 48 h, 200 µM [2] [%]	MBIC [3] [µM]	Activity [4] [%]	Activity [6] [log10CFU]	MBIC [7] [µM]	CC50 at 48 h [8] [µM]	Activity [9] [%]	Activity [10]	selectivity ratio [11]	Activity [12] [log10CFU]	Activity [13]	Activity [14] [%]	Activity [15] [%]	Activity [17]	selectivity ratio [18]	Activity [22] [%]	Activity [23] [%]	other results
6.25	6.25	C[N+]1(C)CCN(c2cc3c(cc2F)c(=O)c(C(=O)O)cn3C2CC2)CC1.[I-]		108	25	60	2	50	> 200	50	Non-Toxic	> 32	2	inactive	>90	100	inactive	> 32			
25	75	CCn1cc(C(=O)O)c(=O)c2cc(F)c(N3CC[N+](C)(C)C(C)C3)c(F)c21 (stereo unspecified)																			
25	25	O=C(O)C1=Cc2ccccc2N2C[N+]3(CCCN(c4cc5c(cc4F)c(=O)c(C(=O)O)cn5C4CC4)CC3)N=C12.[Cl-] (stereo unspecified)		1.55			2		160	50	Non-Toxic	6.4					inactive	6.4			Activity [19]: Active; Activity [20]: 80%; Activity [21]: Active
6.25	6.25	C[N+]1(C)CCCN(c2cc3c(cc2F)c(=O)c(C(=O)O)cn3C2CC2)CC1.[I-]	>90	81.7	25	60	2	50	> 200	50	Non-Toxic	> 32	2	inactive	>90	100	inactive	> 32	>90	>90	
